We go through 23 compounds from ChEMBL document CHEMBL1133612, “Analogues of amonafide and azonafide with novel ring systems” (J Med Chem, 2000).

Each structure is given as a SMILES string.

One may read the IC50 as the concentration needed to halve the response being measured. A lower IC50 goes with greater potency.

Format in all cases: functional, cell-based
The test system of assay [1] is UACC-375. In words: Tested for inhibitory activity against human tumor cell line UA375 of melanoma using sulforhodamine B assay. (In general: Sulforhodamine B stains cellular protein and so reports cell mass.)
Assay [2] can be described thus: Tested for inhibitory activity against human tumor cell line A549 (a non small, drug resistant cell line that does not produce P-glycoprotein) of lung carcinoma using sulforhodamine B assay.
The test system of assay [3] is MCF7. As to the kind of experiment: Tested for inhibitory activity against human tumor cell line MCF7, a strain resistant to mitoxantrone of breast carcinoma using sulforhodamine B assay.
Assay [4] concerns L1210. As to the kind of experiment: Tested for inhibitory activity against murine cell line […], a strain resistant to doxorubicin using MTT assay. To be noted: Mus musculus. The gist of the method:
(§1)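 Murine L1210 leukaemia cells were tested as a drug-sensitive strain and as a multiple drug-resistant strain that is P-glycoprotein positive. Growth inhibition in both strains was read by MTT assay.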
In general terms: Formazan colour is commonly taken as a measure of viable cells.

The subject of assay [5] is MCF7. In words: Tested for inhibitory activity against human tumor cell line D40, a strain resistant to doxorubicin of breast carcinoma using sulforhodamine B assay.
Assay [6] has as its system L1210. As to the kind of experiment: Tested for inhibitory activity against murine cell line […], a strain sensitive to doxorubicin using MTT assay. To be noted: Mus musculus. The gist of the method: as §1
The subject of assay [7] is WiDr. As to the kind of experiment: Tested for inhibitory activity against a multi drug resistant (MDR) strain of human colon carcinoma WiDr using sulforhodamine B assay (it is MRP positive but non-P-glycoprotein).
Assay [8] concerns MCF7. As to the kind of experiment: Tested for inhibitory activity against human tumor cell line MCF7, a strain sensitive to doxorubicin of breast carcinoma using sulforhodamine B assay.
Assay [9] relates to WiDr. In words: Tested for inhibitory activity against a sensitive strain of human colon carcinoma WiDr using sulforhodamine B assay (it is MRP positive but non-P-glycoprotein).
Assay [10] concerns OVCAR-3. In words: Tested for inhibitory activity against human tumor cell line OVCAR-3, a resistant ovarian carcinoma using sulforhodamine B assay.

For `CN(C)CCN1C(=O)c2cccc3c2c(cc2c(N)cccc23)C1=O`, the half-inhibitory concentration (IC50) was found to be 1080 nM in [1]; 280 nM in assay [2]; 550 nM in assay [3]; 54 nM in [4]; 590 nM in assay [5]; 54 nM in [6]. For the same compound, the IC50 in assay [7] was found to be 525 nM; in [8] it was 550 nM; in [9] it was 280 nM; in assay [10], 541 nM.
Regarding `COc1cccc2c1cc1c3c(cccc32)C(=O)N(CCN(C)C)C1=O`, the half-maximal inhibitory concentration (IC50) turned out to be 520 nM in assay [1]; 870 nM in assay [2]; 900 nM in assay [3]; 1560 nM in [4]; 820 nM in assay [5]; 520 nM in [6]. In addition, the IC50 came out at 1300 nM in assay [7], 860 nM in [8], 900 nM in assay [9] and 20 nM in assay [10].
In the case of `CN(C)CCN1C(=O)c2cccc3c2c(cc2ccccc23)C1=O`, the IC50 stood at 564 nM in assay [1]; 220 nM in assay [2]; 280 nM in assay [3]; 165 nM in assay [4]; 500 nM in assay [5]; 197 nM in assay [6]. Further, the IC50 in assay [7] was 420 nM; in assay [8], 220 nM; in [9], 240 nM; in assay [10], 564 nM.
For the compound `CN(C)CCN1C(=O)c2cc(NC(=O)C(C)(C)C)cc3cc4c(c(c23)C1=O)CCCC4`, the IC50 in assay [1] was found to be 4270 nM; in assay [2] it was 850 nM; in assay [3], 1000 nM; in assay [4] it was 1530 nM; in [5], 1300 nM; in assay [6], 984 nM. Also, the IC50 in [7] was 1500 nM; in [8] it was 1700 nM; in assay [9] it was 1200 nM; in assay [10], 4270 nM.
For `CN(C)CCN1C(=O)c2cccc3c2c(cc2cccc(O)c23)C1=O`, the IC50 in assay [1] stood at 405 nM; in assay [2], 160 nM; in [3], 390 nM; in assay [4], 540 nM; in assay [5], 675 nM; in assay [6], 540 nM. Further, the IC50 stood at 2300 nM in assay [7], 625 nM in assay [8], 260 nM in assay [9] and 675 nM in [10].
For the compound `CN(C)CCN1C(=O)c2cccc3c2c(cc2c(O)cccc23)C1=O`, the half-inhibitory concentration (IC50) in assay [1] turned out to be 540 nM; in assay [2] it was 420 nM; in assay [3] it was 340 nM; in assay [4], 1350 nM; in assay [5] it was 560 nM; in assay [6], 810 nM. The IC50 in assay [7] worked out at 500 nM; in assay [8], 625 nM; in assay [9], 320 nM; in assay [10], 810 nM.
Take `CN(C)CCN1C(=O)c2cc3cccnc3c3ccc(N)c(c23)C1=O`: the IC50 in assay [1] came to 117 nM; in assay [2], 170 nM; in [3], 310 nM; in [4], 186 nM; in assay [5], 310 nM; in assay [6] it was 233 nM. In addition, the 50% inhibitory concentration (IC50) came out at 210 nM in assay [7], 270 nM in assay [8], 160 nM in [9] and 466 nM in assay [10].
Turning to `CN(C)CCN1C(=O)c2cccc3cc4c(c(c23)C1=O)CCCC4`, the IC50 in [1] amounted to 223 nM; in assay [2], 18 nM; in assay [3] it was 150 nM; in assay [4], 8 nM; in assay [5], 230 nM; in assay [6], 11 nM. Besides, the IC50 is 220 nM in assay [7], 100 nM in assay [8], 130 nM in [9] and 70 nM in [10].
On to `CN(C)CCN1C(=O)c2cccc3c2c(cc2cccc(Cl)c23)C1=O`, for which the IC50 in assay [1] was found to be 179 nM; in assay [2], 45 nM; in assay [3] it was 150 nM; in [4], 231 nM; in [5] it was 286 nM; in [6], 256 nM. The 50% inhibitory concentration (IC50) in assay [7] was found to be 380 nM; in assay [8], 160 nM; in assay [9], 220 nM; in [10], 385 nM.
Regarding `CC(=O)Nc1ccc2cc3c(c4c2c1C(=O)N(CCN(C)C)C4=O)CCCC3`, the half-maximal inhibitory concentration (IC50) in assay [1] was found to be 132 nM; in [2], 32 nM; in [3] it was 40 nM; in assay [4], 36 nM; in assay [5], 130 nM; in assay [6], 60 nM. In addition, the half-inhibitory concentration (IC50) in assay [7] came to 240 nM; in [8], 40 nM; in [9], 31 nM; in assay [10] it was 48 nM.
Consider `CN(C)CCN1C(=O)c2cccc3c2c(cc2cccc(N)c23)C1=O`, for which the IC50 turned out to be 244 nM in assay [1]; 37 nM in assay [2]; 150 nM in assay [3]; 50 nM in assay [4]; 290 nM in [5]; 54 nM in [6]. The 50% inhibitory concentration (IC50) in assay [7] is 460 nM; in assay [8], 130 nM; in assay [9], 240 nM; in [10] it was 68 nM.
With `CN(C)CCN1C(=O)c2cccc3c2c(cc2c([N+](=O)[O-])cccc23)C1=O`, the half-inhibitory concentration (IC50) is 175 nM in [1]; 154 nM in assay [2]; 180 nM in assay [3]; 50 nM in [4]; 170 nM in assay [5]; 50 nM in assay [6]. Also, the IC50 in [7] amounted to 175 nM; in assay [8] it was 150 nM; in assay [9] it was 135 nM; in [10], 50 nM.
Regarding `CN(C)CCN1C(=O)c2cccc3c2c(cc2c(Cl)cccc23)C1=O`, the IC50 in assay [1] is 513 nM; in [2] it was 22 nM; in assay [3] it was 19 nM; in assay [4] it was 513 nM; in assay [5], 80 nM; in assay [6], 769 nM. The half-inhibitory concentration (IC50) in assay [7] worked out at 110 nM; in assay [8], 60 nM; in [9], 20 nM; in assay [10], 513 nM.
For `CN(C)CCN1C(=O)c2c(NC(=O)C(C)(C)C)ccc3cc4c(c(c23)C1=O)CCCC4`, the IC50 was found to be 8750 nM in assay [1]; 750 nM in assay [2]; 1300 nM in [3]; 1750 nM in assay [4]; 2000 nM in assay [5]; 2190 nM in [6]. The half-maximal inhibitory concentration (IC50) turned out to be 800 nM in assay [7], 950 nM in assay [8], 750 nM in assay [9] and 656 nM in assay [10].
Take `CN(C)CCN1C(=O)c2cccc3c2c(cc2cccnc23)C1=O`: the half-maximal inhibitory concentration (IC50) in assay [1] was 309 nM; in assay [2], 220 nM; in [3], 320 nM; in [4], 26 nM; in assay [5], 400 nM; in assay [6], 43 nM. Moreover, the IC50 in assay [7] turned out to be 370 nM; in assay [8], 210 nM; in assay [9], 195 nM; in assay [10] it was 862 nM.
As for `CN(C)CCN1C(=O)c2cc(N)cc3cc4c(c(c23)C1=O)CCCC4`, the IC50 came out at 610 nM in [1]; 170 nM in [2]; 320 nM in [3]; 26 nM in [4]; 900 nM in assay [5]; 73 nM in [6]. Besides, the IC50 is 1600 nM in assay [7], 240 nM in assay [8], 230 nM in [9] and 488 nM in [10].
Take `CN(C)CCN1C(=O)c2c(N)ccc3cc4c(c(c23)C1=O)CCCC4`: the IC50 in assay [1] stood at 187 nM; in assay [2] it was 13 nM; in [3] it was 130 nM; in assay [4] it was 2 nM; in [5], 110 nM; in [6] it was 11 nM. In addition, the concentration for half-maximal inhibition (IC50) in [7] amounted to 450 nM; in [8] it was 120 nM; in [9], 79 nM; in [10], 80 nM.
`CN(C)CCN1C(=O)c2cccc3c2c(cc2cccc([N+](=O)[O-])c23)C1=O`: the IC50 in assay [1] worked out at 751 nM; in assay [2], 950 nM; in [3], 440 nM; in assay [4] it was 501 nM; in assay [5], 620 nM; in assay [6], 751 nM. Also, the concentration for half-maximal inhibition (IC50) in assay [7] came to 2400 nM; in assay [8], 360 nM; in assay [9], 800 nM; in assay [10], 626 nM.
`CC(=O)Nc1ccc2c3c(cc4cccnc42)C(=O)N(CCN(C)C)C(=O)c13`: the IC50 in [1] came out at 212 nM; in assay [2], 150 nM; in [3] it was 270 nM; in assay [4], 127 nM; in assay [5] it was 290 nM; in assay [6], 424 nM. Moreover, the IC50 in assay [7] turned out to be 195 nM; in [8], 270 nM; in assay [9], 130 nM; in assay [10], 424 nM.
In [2], `CN(C)CCN1C(=O)c2cccc3cc(N)cc(c23)C1=O` [AMONAFIDE] showed a 50% inhibitory concentration (IC50) of 1100 nM.
Still for that read-out and setting: the value for `CN(C)CCN1C(=O)c2cccc3cc4ccccc4c(c23)C1=O` [AZONAFIDE] was 10 nM; that for `COc1cccc2c1C(=O)c1c(O)c3c(c(O)c1C2=O)C[C@@](O)(C(=O)CO)C[C@@H]3O[C@H]1C[C@H](N)[C@H](O)[C@H](C)O1` [DOXORUBICIN] was 22 nM.
In the case of `O=C1c2c(O)ccc(O)c2C(=O)c2c(NCCNCCO)ccc(NCCNCCO)c21` [MITOXANTRONE], the IC50 in assay [2] came out at 3 nM; in assay [6], 10 nM; in [8], 9 nM; in assay [9], 8 nM; in [10], 6 nM.
